Bioassay records deposited in PubChem BioAssay by several laboratories.
STAT3 act: activators of IL-6 induced STAT3 signaling; activation (% of control), % at 5.6 µM; 0.91% of 190,000 active; U3A cells, IL-6 STAT3-luciferase reporter, luminescence; 100% = signal with IL-6 EC80 alone;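 active means activation above the screen-wide mean of compound activation plus 3 SD, cut at about 130% in these data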
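System – human U3A cells carrying STAT3-luciferase construct · Probe or stimulus – Interleukin-6, 33 ng/mL · Schedule – compound 1 h, then IL-6 6 h at 37 °C · Signal – luminescence from STAT3-driven luciferase reporter · Evaluation – percent of IL-6-only median luminescence · Benchmarks – IL-6-only high control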
STAT1 act: STAT1 signaling activation. NIH 3T3 STAT1-luciferase reporter, IFN-gamma, luminescence; 100% = IFN-gamma alone, no compound. activation (% of control), % at 5.5 µM. 2.6% of 200,000 active;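 active means activation above the screen-wide mean activation plus 3 SD, cut at about 130% in these data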
NF-kB neuron act: NF-kB expression increase, human neuronal cells | NF-kB reporter expression; stronger effect = higher value | fold change at 12.5 µM | 1.6% of 190,000 active | AID 1239; in the data active means fold change above about 3.3
STAT1 inh: STAT1 signaling inhibition; NIH 3T3 STAT1-luciferase reporter, IFN-gamma, luminescence; 0.35% of 200,000 active; AID 920; inhibition, % at 5.5 µM;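 active means inhibition above a set limit, the mean inhibition across all tested compounds plus 3 SD, cut at about 34% in these data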
APP 5'UTR act: activates APP 5'UTR luciferase reporter. SH-SY5Y APP 5'UTR luciferase reporter, luminescence; zero percent = DMSO vehicle wells. activation, % at 2 µM. 1% of 190,000 active;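 active means activation above a set limit, based on mean plus 3 SD of controls, cut at about 140% in these data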
STAT3 blocker: STAT3 signaling inhibition; U3A cells, IL-6 STAT3-luciferase reporter, luminescence; host cell line lacks STAT1; inhibition, % at 5.5 µM; 0.89% of 190,000 active; AID 862;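 active means inhibition above the mean inhibition across all screened compounds plus 3 SD, cut at about 44% in these data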
Hits are given with their value. A selection: hits, their analogues and other compounds. The true share with any hit is near 4.9%.

For CC(=O)Nc1ccc(N/C=C/C(=O)c2ccc(C)o2)cc1 the results were STAT3 act inactive, STAT1 act 143.3, NF-kB neuron act inactive, STAT1 inh inactive, APP 5'UTR act inactive and STAT3 blocker inactive.
Screening CN(C)S(=O)(=O)c1ccc(C(=O)NCCOc2ccccc2)cc1 returned STAT3 act inactive, STAT1 act 131, NF-kB neuron act inactive, STAT1 inh inactive and STAT3 blocker inactive.
CC(C)(C)n1ncc2c(=O)n(CC(=O)NCc3ccccc3Cl)cnc21 was read as STAT3 act inactive, STAT1 act 145.3, NF-kB neuron act inactive, STAT1 inh inactive, APP 5'UTR act 192.6 and STAT3 blocker inactive.
Screening CCCc1noc(-c2cccc([N+](=O)[O-])c2)n1 returned STAT3 act inactive, STAT1 act inactive, NF-kB neuron act inactive, STAT1 inh inactive, APP 5'UTR act inactive and STAT3 blocker inactive.
Screening CCCCN1CCc2c([nH]c3c(C)cccc23)C1=O returned STAT3 act inactive, STAT1 act inactive, NF-kB neuron act 3.5, STAT1 inh inactive, APP 5'UTR act inactive and STAT3 blocker inactive.
`O=C(/C=C1\NCC2c3ccccc3CCN2C1=O)c1ccccc1` (stereo not drawn) gave STAT3 act 133.7, STAT1 act inactive, NF-kB neuron act inactive, STAT1 inh inactive, APP 5'UTR act inactive and STAT3 blocker inactive.
`CCOc1ccc2ccccc2c1CNCCN1CCOCC1` gave STAT3 act inactive, STAT1 act inactive, NF-kB neuron act 7.7, STAT1 inh inactive, APP 5'UTR act inactive and STAT3 blocker inactive.
`O=C(Nc1ccc2cn[nH]c2c1)c1c(Cl)cccc1Cl` gave STAT3 act inactive, STAT1 act inactive, NF-kB neuron act inactive, STAT1 inh inactive, APP 5'UTR act inactive and STAT3 blocker inactive.
CC1CCCN(c2ccc3nc4ccccc4c(=O)n3n2)C1 (stereo not drawn) was read as STAT3 act inactive, STAT1 act inactive, NF-kB neuron act inactive, STAT1 inh 51.3, APP 5'UTR act 175.1 and STAT3 blocker 76.1.
`CC1CN/C(=C\C(=O)c2ccccc2)C(=O)N1` (stereo not drawn) gave STAT3 act inactive, STAT1 act 138, NF-kB neuron act inactive, STAT1 inh inactive, APP 5'UTR act inactive and STAT3 blocker inactive.
NS(=O)(=O)c1ccc2nc(NC(=O)c3ccc(Br)o3)sc2c1 was read as STAT3 act inactive, STAT1 act 129.1, NF-kB neuron act inactive, STAT1 inh inactive, APP 5'UTR act inactive and STAT3 blocker inactive.
Screening O=C(c1cnn2c(C(F)(F)F)cc(-c3ccccc3)nc12)N1CCCCC1c1cccnc1 (stereo not drawn) returned STAT3 act inactive, STAT1 act inactive, NF-kB neuron act inactive, STAT1 inh inactive, APP 5'UTR act inactive and STAT3 blocker inactive.
O=[N+]([O-])c1ccc(Sc2nnnn2-c2ccccc2)nc1 was read as STAT3 act inactive, STAT1 act inactive, NF-kB neuron act inactive, STAT1 inh inactive, APP 5'UTR act inactive and STAT3 blocker inactive.
COc1cc(/C=N/NC(=O)c2nonc2N)cc(OC)c1OC was read as STAT3 act inactive, STAT1 act inactive, NF-kB neuron act inactive, STAT1 inh inactive, APP 5'UTR act inactive and STAT3 blocker inactive.
`CSc1ccc(/C=C/C(=O)c2ccc(NC(C)=O)cc2)cc1` gave STAT3 act inactive, STAT1 act inactive, NF-kB neuron act inactive, STAT1 inh inactive, APP 5'UTR act inactive and STAT3 blocker inactive.
Screening C=CCn1c(O)c(N=NC(=O)CNC(=O)c2ccco2)c2ccccc21 returned STAT3 act inactive, STAT1 act inactive, NF-kB neuron act inactive, STAT1 inh inactive, APP 5'UTR act inactive and STAT3 blocker inactive.
For Cn1c(C(=O)NCc2ccc3c(c2)OCO3)cc2sccc21 the results were STAT3 act inactive, STAT1 act inactive, NF-kB neuron act inactive, STAT1 inh inactive, APP 5'UTR act inactive and STAT3 blocker inactive.
Screening Cc1cccc(-c2nc(CS(=O)CC(=O)NC3CCCC3)c(C)o2)c1 (stereo not drawn) returned STAT3 act inactive, STAT1 act inactive, NF-kB neuron act inactive, STAT1 inh inactive, APP 5'UTR act inactive and STAT3 blocker inactive.
For CCn1c(C)cc(C=C2C(=O)c3ccccc3C2=O)c1C the results were STAT3 act inactive, STAT1 act inactive, NF-kB neuron act 3.4, STAT1 inh inactive, APP 5'UTR act 156 and STAT3 blocker inactive.
Screening O=C1Nc2ccccc2/C1=C/C(=O)c1cccs1 returned STAT3 act 134.3, STAT1 act inactive, NF-kB neuron act inactive, STAT1 inh inactive, APP 5'UTR act inactive and STAT3 blocker inactive.
Screening CCOC(=O)Cn1cnc2c(cnn2-c2ccc(Cl)cc2)c1=O returned STAT3 act inactive, STAT1 act inactive, NF-kB neuron act inactive, STAT1 inh inactive, APP 5'UTR act inactive and STAT3 blocker inactive.
`Fc1ccc(-c2cn3cc(C(F)(F)F)cc(Cl)c3n2)cc1` gave STAT3 act 174, STAT1 act 139, NF-kB neuron act 7.3, STAT1 inh inactive, APP 5'UTR act 168 and STAT3 blocker inactive.
O=C(CCc1nnc(Cc2ccc(-c3ccccc3)cc2)o1)N1CCCC1 was read as STAT3 act inactive, STAT1 act inactive, NF-kB neuron act inactive, STAT1 inh inactive, APP 5'UTR act inactive and STAT3 blocker inactive.
Screening CCOC(=O)C1(CCCc2ccccc2)CCN(Cc2ccn[nH]2)CC1 returned STAT3 act inactive, STAT1 act inactive, NF-kB neuron act inactive, STAT1 inh inactive, APP 5'UTR act inactive and STAT3 blocker inactive.
`O=C1OC(Nc2cc(Br)cc3cccnc23)c2ccccc21` (stereo not drawn) gave STAT3 act 133.0, STAT1 act inactive, NF-kB neuron act inactive, STAT1 inh inactive, APP 5'UTR act inactive and STAT3 blocker inactive.
Screening COc1ccc2cc3cc(C(=O)NCCCN4CCc5ccccc5C4)sc3nc2c1 returned STAT3 act inactive, STAT1 act 134.8, NF-kB neuron act 3.7, STAT1 inh inactive, APP 5'UTR act inactive and STAT3 blocker inactive.
`COc1cc(/C=C/[N+](=O)[O-])ccc1OCc1cccc(C(=O)O)c1` gave STAT3 act inactive, STAT1 act inactive, NF-kB neuron act 4.36, STAT1 inh 89.5, APP 5'UTR act inactive and STAT3 blocker 93.2.
For CCCNC(=O)N1CCN(S(C)(=O)=O)CC1 the results were STAT3 act inactive, STAT1 act inactive, NF-kB neuron act inactive, STAT1 inh inactive, APP 5'UTR act inactive and STAT3 blocker inactive.
N/C(=N\c1nc2ccccc2o1)NC(=O)c1ccccc1NC(=O)c1ccccc1 was read as STAT3 act inactive, STAT1 act inactive, NF-kB neuron act inactive, STAT1 inh inactive, APP 5'UTR act inactive and STAT3 blocker inactive.
Screening O=C(C1CCCCN1S(=O)(=O)c1ccccc1[N+](=O)[O-])N1CCCCC1 (stereo not drawn) returned STAT3 act inactive, STAT1 act inactive, NF-kB neuron act inactive, STAT1 inh inactive, APP 5'UTR act inactive and STAT3 blocker inactive.
`COc1cccc(C2(O)CC(C(F)(F)F)=NN2C(=O)c2ccccn2)c1` (stereo not drawn) gave STAT3 act inactive, STAT1 act inactive, NF-kB neuron act inactive, STAT1 inh inactive, APP 5'UTR act inactive and STAT3 blocker inactive.
